Values after ≈ are worked out from the molar mass of the structure shown.
Assays:
Enterococcus faecalis = experiment: Antimicrobial activity against vancomycin-resistant Enterococcus faecalis BM4166 after 24 hrs by microtiter plate based antimicrobial assay; format: functional
Procedure, shortened: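 VanA-type vancomycin-resistant E. faecalis BM4166, with inducible resistance that switches cell-wall precursors from D-Ala-D-Ala to D-Ala-D-Lac on glycopeptide exposure. MIC measured in a microtiter plate format. Unstable hydrazine analogues were assayed within one day of deprotection, as crude material without HPLC purification.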

Staphylococcus aureus = experiment: Antimicrobial activity against vancomycin-sensitive Staphylococcus aureus ATCC 25923 after 24 hrs by microtiter plate based antimicrobial assay; format: functional; details: ATCC 25923, 24 h
Procedure, shortened: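 Microtiter plate broth assay against vancomycin-sensitive S. aureus ATCC 25923. Unstable hydrazine-bearing analogues were tested within one day of freeing the hydrazine. They were used as crude deprotected material without reverse-phase HPLC purification, because purification caused decomposition.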

Compound	MIC (Enterococcus faecalis) [µg/mL]	MIC (Staphylococcus aureus) [µg/mL]
CN[C@H](Cc1cccc(NC(=N)N)c1)C(=O)N[C@H]1C(=O)N[C@@H](CC(N)=O)C(=O)N[C@H]2C(=O)N[C@H]3C(=O)N[C@H](C(=O)N[C@H](C(=O)O)c4cc(O)cc(O)c4-c4cc3ccc4O)[C@H](O)c3ccc(c(Cl)c3)Oc3cc2cc(c3O)Oc2ccc(cc2Cl)[C@H]1O.O=C(O)C(F)(F)F	320	10
CN[C@H](Cc1cccc(NN)c1)C(=O)N[C@H]1C(=O)N[C@@H](CC(N)=O)C(=O)N[C@H]2C(=O)N[C@H]3C(=O)N[C@H](C(=O)N[C@H](C(=O)O)c4cc(O)cc(O)c4-c4cc3ccc4O)[C@H](O)c3ccc(c(Cl)c3)Oc3cc2cc(c3O)Oc2ccc(cc2Cl)[C@H]1O.O=C(O)C(F)(F)F	320	10
CN[C@H](Cc1cccc(N)c1)C(=O)N[C@H]1C(=O)N[C@@H](CC(N)=O)C(=O)N[C@H]2C(=O)N[C@H]3C(=O)N[C@H](C(=O)N[C@H](C(=O)O)c4cc(O)cc(O)c4-c4cc3ccc4O)[C@H](O)c3ccc(c(Cl)c3)Oc3cc2cc(c3O)Oc2ccc(cc2Cl)[C@H]1O.O=C(O)C(F)(F)F	320	20
CN[C@H](Cc1cccc(CN)c1)C(=O)N[C@H]1C(=O)N[C@@H](CC(N)=O)C(=O)N[C@H]2C(=O)N[C@H]3C(=O)N[C@H](C(=O)N[C@H](C(=O)O)c4cc(O)cc(O)c4-c4cc3ccc4O)[C@H](O)c3ccc(c(Cl)c3)Oc3cc2cc(c3O)Oc2ccc(cc2Cl)[C@H]1O.O=C(O)C(F)(F)F	640	> 10
CN[C@H](COC(C)(C)C)C(=O)N[C@H]1C(=O)N[C@@H](CC(N)=O)C(=O)N[C@H]2C(=O)N[C@H]3C(=O)N[C@H](C(=O)N[C@H](C(=O)O)c4cc(O)cc(O)c4-c4cc3ccc4O)[C@H](O)c3ccc(c(Cl)c3)Oc3cc2cc(c3O)Oc2ccc(cc2Cl)[C@H]1O.O=C(O)C(F)(F)F	320	20
CN[C@@H](C(=O)N[C@H]1C(=O)N[C@@H](CC(N)=O)C(=O)N[C@H]2C(=O)N[C@H]3C(=O)N[C@H](C(=O)N[C@H](C(=O)O)c4cc(O)cc(O)c4-c4cc3ccc4O)[C@H](O)c3ccc(c(Cl)c3)Oc3cc2cc(c3O)Oc2ccc(cc2Cl)[C@H]1O)[C@H](C)O.O=C(O)C(F)(F)F	800	40
CN[C@H](CO)C(=O)N[C@H]1C(=O)N[C@@H](CC(N)=O)C(=O)N[C@H]2C(=O)N[C@H]3C(=O)N[C@H](C(=O)N[C@H](C(=O)O)c4cc(O)cc(O)c4-c4cc3ccc4O)[C@H](O)c3ccc(c(Cl)c3)Oc3cc2cc(c3O)Oc2ccc(cc2Cl)[C@H]1O.O=C(O)C(F)(F)F	800	40
CCNC(=O)Nc1cccc(C[C@@H](NC)C(=O)N[C@H]2C(=O)N[C@@H](CC(N)=O)C(=O)N[C@H]3C(=O)N[C@H]4C(=O)N[C@H](C(=O)N[C@H](C(=O)O)c5cc(O)cc(O)c5-c5cc4ccc5O)[C@H](O)c4ccc(c(Cl)c4)Oc4cc3cc(c4O)Oc3ccc(cc3Cl)[C@H]2O)c1.O=C(O)C(F)(F)F	640	31
CN[C@H](Cc1cccc(CNN)c1)C(=O)N[C@H]1C(=O)N[C@@H](CC(N)=O)C(=O)N[C@H]2C(=O)N[C@H]3C(=O)N[C@H](C(=O)N[C@H](C(=O)O)c4cc(O)cc(O)c4-c4cc3ccc4O)[C@H](O)c3ccc(c(Cl)c3)Oc3cc2cc(c3O)Oc2ccc(cc2Cl)[C@H]1O.O=C(O)C(F)(F)F	170	1.25
CN[C@H](CCNN)C(=O)N[C@H]1C(=O)N[C@@H](CC(N)=O)C(=O)N[C@H]2C(=O)N[C@H]3C(=O)N[C@H](C(=O)N[C@H](C(=O)O)c4cc(O)cc(O)c4-c4cc3ccc4O)[C@H](O)c3ccc(c(Cl)c3)Oc3cc2cc(c3O)Oc2ccc(cc2Cl)[C@H]1O.O=C(O)C(F)(F)F	> 400	10
CN[C@H](CC(C)C)C(=O)N[C@H]1C(=O)N[C@@H](CC(N)=O)C(=O)N[C@H]2C(=O)N[C@H]3C(=O)N[C@H](C(=O)N[C@H](C(=O)O)c4cc(O)cc(O)c4-c4cc3ccc4O)[C@H](O)c3ccc(c(Cl)c3)Oc3cc2cc(c3O)Oc2ccc(cc2Cl)[C@H]1O [VANCOMYCIN AGLYCON]	640 (≈ 559 µM)	0.625 (≈ 0.546 µM)
CN[C@H](CC(C)C)C(=O)N[C@H]1C(=O)N[C@@H](CC(N)=O)C(=O)N[C@H]2C(=O)N[C@H]3C(=O)N[C@H](C(=O)N[C@H](C(=O)O)c4cc(O)cc(O)c4-c4cc3ccc4O)[C@H](O)c3ccc(c(Cl)c3)Oc3cc2cc(c3O[C@@H]2O[C@H](CO)[C@@H](O)[C@H](O)[C@H]2O[C@H]2C[C@](C)(N)[C@H](O)[C@H](C)O2)Oc2ccc(cc2Cl)[C@H]1O [VANCOMYCIN]	2000 (≈ 1380 µM)	1.25 (≈ 0.863 µM)

— ChEMBL document CHEMBL1140949, “Synthesis and evaluation of vancomycin aglycon analogues that bear modifications in the N-terminal D-leucyl amino acid” (2009)
